These results are taken from ChEMBL document CHEMBL1671641, “1,5-benzodiazepines, a novel class of hepatitis C virus polymerase nonnucleoside inhibitors” (Antimicrob Agents Chemother, 2008).

Data set [1] concerns Hepatitis C virus. Description: Ratio of EC50 for Hepatitis C virus 796 infected in HuH7 cells to EC50 for Hepatitis C virus 796 harboring NNI P495L mutant site in NS5B infected in HuH7 cells. Type of data set: functional, Hepacivirus hominis, Huh-7. An outline of the steps:
(§1)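 NS5B NNI-site mutations were introduced into the genotype 1b ET subgenomic luciferase replicon by site-directed mutagenesis. RNA was made by in vitro transcription and tested in a transient-replication assay.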

Data set [2] deals with Hepatitis C virus. Description: Ratio of EC50 for Hepatitis C virus 796 infected in HuH7 cells to EC50 for Hepatitis C virus 796 harboring NNI M414Q mutant site in NS5B infected in HuH7 cells. Format: functional, Hepacivirus hominis, Huh-7. An outline of the steps:
as §1

Data set [3] concerns Hepatitis C virus. Description: Ratio of EC50 for Hepatitis C virus 796 infected in HuH7 cells to EC50 for Hepatitis C virus 796 harboring NNI Y448A mutant site in NS5B infected in HuH7 cells. Type of data set: functional, Hepacivirus hominis, Huh-7. In a few lines: as §1
Data set [4] has as its system Hepatitis C virus. In words: Ratio of EC50 for Hepatitis C virus 796 infected in HuH7 cells to EC50 for Hepatitis C virus 796 harboring NNI C316Y mutant site in NS5B infected in HuH7 cells. Format: functional, Hepacivirus hominis, Huh-7. In a few lines: as §1
The test system of data set [5] is Hepatitis C virus. In words: Ratio of EC50 for Hepatitis C virus 796 infected in HuH7 cells to EC50 for Hepatitis C virus 796 harboring NNI M423T mutant site in NS5B infected in HuH7 cells. Format: functional, Hepacivirus hominis, Huh-7. In a few lines: as §1
Data set [6] deals with Hepatitis C virus. Description: Ratio of EC50 for Hepatitis C virus 796 infected in HuH7 cells to EC50 for Hepatitis C virus 796 harboring NNI H95R mutant site in NS5B infected in HuH7 cells. Type of data set: functional, Hepacivirus hominis, Huh-7. In a few lines:
as §1

The test system of data set [7] is Hepatitis C virus. In words: Antiviral activity against Hepatitis C virus 1b infected in human HuH7 cells assessed as inhibition of viral replication after 3 days by luciferase reporter assay. Format: functional, organism-based, Hepacivirus hominis, genotype 1b, Huh-7. In a few lines:
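HCV 1b subgenomic luciferase reporter replicon (clone ET) cells, 2,500 per well, were exposed to a nine-point 1/4 dilution series for 3 days. Replication was read as luciferase activity. Values are means ± SD from 2 to 23 independent experiments run in quadruplicate.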

The test system of data set [8] is Hepatitis C virus. In words: Inhibition of Hepatitis C virus 1b J4 recombinant NS5B Cdelta 21 RNA dependent RNA polymerase overexpressed in Escherichia coli BL21 (DE3) assessed as [alpha-33P]UTP incorporation by RdRp primer-independent transcription assay. Also noted: species or system Hepatitis C virus subtype 1b. An outline of the steps:
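De novo (primer-independent) RdRp assay: 190 nM NS5BΔ21 (1b J4) with 86 nM HCV 3′ UTR template RNA, 0.5 mM each ATP/GTP/CTP, 10 μM UTP plus [α-³³P]UTP, in 20 mM Tris-HCl pH 7.5, 1 mM DTT, 5 mM MgCl₂, 20 mM NaCl. Incubated 2 h at room temperature, stopped with EDTA/tRNA, TCA-precipitated on filters, and scintillation-counted. Quadruplicate.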

The next data set concerns MT4. Description: (§2) Cytotoxicity against LTR-Luc transfected human MT4 cells […] after 3 days by ATPLite assay. Format: cell-based. To be noted: mt4, 72 h, 72 h. (Cellular ATP, detected with luciferase, serves as a proxy for viable cell number.)
The subject of data set [9] is Hepatitis C virus. Description: Inhibition of Hepatitis C virus 1b J4 recombinant NS5B Cdelta 21 RNA dependent RNA polymerase overexpressed in Escherichia coli BL21 (DE3) by RdRp primer-dependent transcription assay. Also noted: species or system Hepatitis C virus subtype 1b.
Data set [10] can be described thus: Cytotoxicity against CMV-Luc transfected human HuH7 cells after 5 days. Format: cell-based, Huh-7. To be noted: for CC50: huh-7, 120 h, 120 h; for CC50 at 120 h: CMV-Luc transfected HuH7 cells.
The subject of data set [11] is Hepatitis C virus. Description: Inhibition of Hepatitis C virus 1b J4 recombinant NS5B Cdelta 21 RNA dependent RNA polymerase overexpressed in Escherichia coli BL21 (DE3). Also noted: species or system Hepatitis C virus subtype 1b.
Data set [12] in a line: as §2. Format: cell-based.

pEC50, pIC50: −log10 of the molar value. Some results are limits rather than exact numbers.

Consider `CC(C)N(c1cc(-c2ccccc2)sc1C(=O)O)C(=O)[C@H]1CC[C@H](C)CC1`, for which the “fold change (FC)” value in the data set on Hepatitis C virus [1], in the data set on Hepatitis C virus [2], in the data set with Hepatitis C virus [3], with Hepatitis C virus [4], in the data set with Hepatitis C virus [5] and with Hepatitis C virus [6] was 10 throughout.

Take `CC(=O)N1c2ccccc2NC2=C(C(=O)CC(C)(C)C2)C1c1ccc(OCc2ccccc2)cc1` (single isomer, unassigned; 3a): the pEC50 (usually the EC50 on a negative log10 scale, so that one unit is a factor of ten) in the data set with Hepatitis C virus [7] (huh-7) was 4.82. In addition, the pIC50 (as a rule, the negative decadic logarithm of the IC50, by convention in mol/L) with Hepatitis C virus [8] is 6.27; in the data set on Hepatitis C virus [9] it was 6.00. For the same compound, the CC50 (usually the concentration at which the toxic effect on the cells reaches its halfway point) in the data set on MT4 is 22.2 µM; in data set [10], 19.2 µM.

`CC(=O)N1c2ccccc2NC2=C(C(=O)CC(C)(C)C2)C1c1ccc(OCc2ccccc2)cc1` (single isomer, unassigned; 3b): the pEC50 with Hepatitis C virus [7] (huh-7) was 5.70. Further, the pIC50 is 4.10 with Hepatitis C virus [8] and 4.06 in the data set with Hepatitis C virus [9]. The values for the CC50 (with MT4; in data set [10]) were 18.3 µM and 19.7 µM, respectively.

For `CC(=O)N1c2ccccc2NC2=C(C(=O)CC(C)(C)C2)C1c1ccc(OCc2ccccc2)c(Cl)c1` (single isomer, unassigned; 4b), in the data set on Hepatitis C virus [7] (huh-7), the pEC50 was 6.22. For the same compound, the figures for the pIC50 in the data set with Hepatitis C virus [8] and in the data set with Hepatitis C virus [9] were < 4.49 and 4.44, respectively. Besides, the figures for the CC50 (with MT4; in [10]) were 12.9 µM and 21.2 µM, respectively.

As to `CC(=O)N1c2ccccc2NC2=C(C(=O)CC(C)(C)C2)C1c1ccc(OCc2ccccc2)cc1Cl` (single isomer, unassigned; 5a), the pEC50 in the data set with Hepatitis C virus [7] (huh-7) was 5.03. The CC50 in the data set on MT4 was 19.5 µM; in [10] it was 49 µM. The pIC50 in the data set with Hepatitis C virus [9] is 6.48.

For `CC(=O)N1c2ccccc2NC2=C(C(=O)CC(C)(C)C2)C1c1ccc(OCc2ccccc2)cc1Cl` (single isomer, unassigned; 5b), in the data set on Hepatitis C virus [7] (huh-7), the pEC50 is 5.41. Further, the results for the CC50 (with MT4; in data set [10]) were 17.3 µM and 53.7 µM, respectively. Further, the pIC50 with Hepatitis C virus [9] was 4.08.

Turning to `CC(=O)N1c2ccccc2NC2=C(C(=O)CC(C)(C)C2)C1c1ccc(OCc2ccccc2)cc1` (stereo in doubt; 3), the pIC50 in the data set on Hepatitis C virus [11] is 5.52. Also, in the data set on Hepatitis C virus [7] (huh-7), the pEC50 was 5.24. For the same compound, in data set [12], the CC50 at 72 h amounted to 32 µM. In [10], the CC50 at 120 h worked out at 32 µM.

Take `CC(=O)N1c2ccccc2NC2=C(C(=O)CC(C)(C)C2)C1c1ccc(OCc2ccccc2)c(Cl)c1` (stereo in doubt; 4): the pEC50 in the data set with Hepatitis C virus [7] (huh-7) was 5.66. The same compound returned a CC50 at 72 h in data set [12] of 22.1 µM. Also, half-maximal cytotoxicity in [10] (CC50 at 120 h) was put at 40.2 µM.

`CC(=O)N1c2ccccc2NC2=C(C(=O)CC(C)(C)C2)C1c1ccc(OCc2ccccc2)cc1Cl` (stereo in doubt; 5) showed a CC50 at 72 h in [12] of 16.7 µM. Moreover, the CC50 at 120 h in data set [10] was 35.5 µM.

Consider `CC(=O)N1c2cccc(O)c2NC2=C(C(=O)CC(C)(C)C2)C1c1ccc(OCc2ccccc2)cc1Cl` (stereo in doubt; 7), for which the pEC50 with Hepatitis C virus [7] (Hepatitis C virus, genotype 1b, Huh-7, 72 h) is 5.84. The CC50 at 72 h in [12] came to 17.8 µM. Further, half-maximal cytotoxicity in [10] (CC50 at 120 h) was put at 13.4 µM.

As for `CC(C)C[C@@]1(C(=O)O)C[C@H](C#N)[C@H](c2nccs2)N1C(=O)c1ccc(C(C)(C)C)cc1` [ACYL PYRROLIDINE], the “fold change (FC)” value in the data set on Hepatitis C virus [1], in the data set with Hepatitis C virus [2], in the data set with Hepatitis C virus [3], in the data set on Hepatitis C virus [4], in the data set with Hepatitis C virus [5] and in the data set on Hepatitis C virus [6] was 10 throughout.

For `c1ccc2occc2c1` [BENZOFURAN], the “fold change (FC)” value with Hepatitis C virus [1], with Hepatitis C virus [2], in the data set on Hepatitis C virus [3], in the data set on Hepatitis C virus [4], with Hepatitis C virus [5] and in the data set on Hepatitis C virus [6] was 10 throughout.

Take `c1ccc2[nH]ccc2c1` [INDOLE]: the “fold change (FC)” value in the data set on Hepatitis C virus [1], in the data set with Hepatitis C virus [2], with Hepatitis C virus [3], with Hepatitis C virus [4], in the data set with Hepatitis C virus [5] and with Hepatitis C virus [6] was 10 throughout.
